# Reference: publication PMC10194142 (Virus Research, 2023)
# Columns and labels:
# ZIKV (MR-766) = assay: ZIKV RNA replication in infected Huh-7 cells by RT-qPCR; assay type: cell-based, Zika virus; conditions: for inhibition of ZIKV replication (ZIKV RNA level): 0.2, 0.69, 2, 6 μM for 72 h, Huh-7, MOI 0.1; for EC50: Zika virus, Huh-7, 72 h; for Selectivity index (SI = CC50/EC50): Huh-7 cells
# ZIKV NS2B-NS3 protease [1] = target: T1, ZIKV NS2B-NS3 protease (Zika virus, UniProt Q32ZE1); assay: Kinetic analysis of inhibition mechanism; assay type: biochemical; conditions: for inhibition mechanism: 75 μM compound, 5 μM protease, Boc-KKR-AMC 0 to 20 μM; for Kcat / Vmax value: protease with 75 μM compound; for Kcat: untreated protease 0.0142; for Vmax value: untreated protease 0.071
# T1 sequence (Q32ZE1 with tags, fused parts or gaps DEL1468-1489/Y1490G/V1491G/Y1492G/V1493G/K1494S/T1495G/K1497G/R1498G): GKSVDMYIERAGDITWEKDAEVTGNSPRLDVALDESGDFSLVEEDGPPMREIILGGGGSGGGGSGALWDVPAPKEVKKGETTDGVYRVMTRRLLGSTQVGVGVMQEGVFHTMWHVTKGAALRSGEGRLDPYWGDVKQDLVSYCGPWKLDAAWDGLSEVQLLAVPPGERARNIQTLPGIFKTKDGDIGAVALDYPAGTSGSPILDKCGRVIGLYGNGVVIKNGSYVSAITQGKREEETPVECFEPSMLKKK
# Method in brief: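 Purified His-tagged NS2B-NS3 protease was expressed in E. coli BL21(DE3). 5 μM protease was preincubated with 75 μM test compound in cleavage buffer for 30 min at 37 °C. Boc-KKR-AMC at 0–20 μM was then added for 1 h at 37 °C. Released AMC was read at ex 355 / em 455 nm against an AMC standard curve. Mechanism was assigned from Lineweaver-Burk plots.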
# [2] = Cell viability by ATPlite; assay type: cell-based; conditions: human, Huh-7 cells
# ZIKV NS2B-NS3 protease [3] = target: T1, ZIKV NS2B-NS3 protease; assay: ZIKV NS2B-NS3 enzyme-based fluorescence peptide cleavage assay; assay type: biochemical; conditions: for protease activity inhibition efficacy in screening: inhibitor concentration of 50 μM, 5 μM protease, 10 μM substrate
# Method in brief: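 His-tagged NS2B-NS3 protease was expressed in E. coli BL21(DE3) and purified by metal-affinity chromatography. Test compound at 6.25–100 μM was incubated with 5 μM protease in cleavage buffer for 30 min at 37 °C, then with 10 μM Boc-KKR-AMC for 1 h. AMC fluorescence was read at ex 355 / em 455 nm. Activity is expressed as % of the protease-alone control.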
# ZIKV [4] = conditions: primary placental cells, dose range of 0.2 to 1 μM; ref Tabata et al., 2016; cited from earlier work
# ZIKV [5] = assay: ZIKV-infected ICR suckling mouse model; assay type: in vivo
# Method in brief: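 Six-day-old ICR suckling mice (n = 6 per group) were injected intracerebrally with 10^4 pfu ZIKV. Mock mice received 60 °C heat-inactivated virus. Saline or test compound (1 or 10 mg/kg, i.c.) was given at days 1, 3 and 5 post-infection. At day 6, 0.1 g brain was lysed in RIPA for NS2B western blot. The remaining brain had H&E and IHC (NS1, Ly6C), with infiltration quantified. Data are mean ± SD.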
# ZIKV [6] = conditions: plaque reduction assay; ref Chan et al., 2017; cited from earlier work
molecule,measurement,setting,value
"COc1cc(C=C2C(=O)N(c3ccccc3)C(=S)N(c3ccccc3)C2=O)cc(I)c1OCc1ccccc1Cl [Compound 3, 5-(4-((2-chlorobenzyl)oxy)−3-iodo-5-methoxybenzylidene)−1,3-diphenyl-2-thioxodihydropyrimidine-4,6(1H,5H)-dione]",inhibition of ZIKV replication (ZIKV RNA level),ZIKV (MR-766),could significantly inhibit ZIKV replication
same,EC50,ZIKV (MR-766),2.15 µM
same,inhibition mechanism,ZIKV NS2B-NS3 protease [1],non-competitive
same,Kcat,ZIKV NS2B-NS3 protease [1],0.00013 s⁻¹
same,Vmax value,ZIKV NS2B-NS3 protease [1],0.040 µmol/min
same,CC50 at 48 h,[2],> 200 µM
same,IC50,ZIKV NS2B-NS3 protease [3],14 µM
same,protease activity inhibition efficacy in screening,ZIKV NS2B-NS3 protease [3],better protease activity inhibition efficacy than others
"O=C1C(=Cc2cc(I)c(O)c(I)c2)C(=O)N(c2ccccc2)C(=S)N1c1ccccc1 [Compound 4, 5-(4‑hydroxy-3,5-diiodobenzylidene)−1,3-diphenyl-2-thioxodihydropyrimidine-4,6(1H,5H)-dione]",IC50,ZIKV NS2B-NS3 protease [3],> 100 µM
"Cc1ccc(S(=O)(=O)/N=C2\C=C(NS(=O)(=O)c3ccccc3)C(=O)c3ccccc32)cc1 [Compound 7, (E)−4-methyl-N-(4-oxo-3-(phenylsulfonamido)naphthalen-1(4H)-ylidene)benzenesulfonamide]",IC50,ZIKV NS2B-NS3 protease [3],> 100 µM
"CC(C)c1ccc(S(=O)(=O)/N=C2/C=C(NS(=O)(=O)c3ccccc3)C(=O)c3ccccc32)cc1 [Compound 10, (Z)−4-isopropyl-N-(4-oxo-3-(phenylsulfonamido)naphthalen-1(4H)-ylidene)benzenesulfonamide]",IC50,ZIKV NS2B-NS3 protease [3],> 100 µM
"Oc1cccc(-c2c3nc(c(-c4cccc(O)c4)c4ccc([nH]4)c(-c4cccc(O)c4)c4nc(c(-c5cccc(O)c5)c5ccc2[nH]5)CC4)C=C3)c1 [Temoporfin, reference compound]",Selectivity index (SI = CC50/EC50),ZIKV (MR-766),30.53
same,EC50,ZIKV (MR-766),2 µM
same,CC50 at 48 h,[2],61.1 µM
same,IC50,ZIKV NS2B-NS3 protease [3],18.8 µM
"COc1cc(C=C2C(=O)N(c3ccccc3)C(=S)N(c3ccccc3)C2=O)cc(Br)c1OCc1cccc2ccccc12 [Compound 2, 5-(3‑bromo-5‑methoxy-4-(naphthalen-1-ylmethoxy)benzylidene)−1,3-diphenyl-2-thioxodihydropyrimidine-4,6(1H,5H)-dione]",IC50,ZIKV NS2B-NS3 protease [3],72.5 µM
"Cc1ccc(S(=O)(=O)/N=C2\C=C(NS(=O)(=O)c3ccccc3)C(=O)c3ccccc32)c(C)c1 [Compound 11, (E)−2,4-dimethyl-N-(4-oxo-3-(phenylsulfonamido)naphthalen-1(4H)-ylidene)benzenesulfonamide]",IC50,ZIKV NS2B-NS3 protease [3],> 100 µM
"CCc1ccc(S(=O)(=O)/N=C2\C=C(NS(=O)(=O)c3ccccc3)C(=O)c3ccccc32)cc1 [Compound 5, (E)−4-ethyl-N-(4-oxo-3-(phenylsulfonamido)naphthalen-1(4H)-ylidene)benzene sulfonamide]",IC50,ZIKV NS2B-NS3 protease [3],> 100 µM
"Cc1cc(C)c(S(=O)(=O)/N=C2\C=C(NS(=O)(=O)c3ccccc3)C(=O)c3ccccc32)cc1C [Compound 6, (E)−2,4,5-trimethyl-N-(4-oxo-3-(phenylsulfonamido)naphthalen-1(4H)-ylidene)benzenesulfonamide]",IC50,ZIKV NS2B-NS3 protease [3],> 100 µM
duramycin,block of ZIKV infection,ZIKV [4],> 80%
"COc1cc(C=C2C(=O)N(c3ccc(C)cc3)C(=S)N(c3ccc(C)cc3)C2=O)cc(Br)c1O [Compound 8, 5-(3‑bromo-4‑hydroxy-5-methoxybenzylidene)−2-thioxo-1,3-di-p-tolyldihydropyrimidine-4,6(1H,5H)-dione]",inhibition of ZIKV replication (ZIKV RNA level),ZIKV (MR-766),could significantly inhibit ZIKV replication
same,EC50,ZIKV (MR-766),0.52 µM
same,inhibition mechanism,ZIKV NS2B-NS3 protease [1],non-competitive
same,Kcat,ZIKV NS2B-NS3 protease [1],0.00015 s⁻¹
same,Vmax value,ZIKV NS2B-NS3 protease [1],0.045 µmol/min
same,survival (protection from lethal ZIKV infection),"ZIKV [5]; 1 mg/kg or 10 mg/kg on days 1, 3, 5, observed 6 days, vs saline",protected all ZIKV-infected suckling mice from lethal ZIKV infection
same,clinical score (sickness),"ZIKV [5]; 1 mg/kg or 10 mg/kg on days 1, 3, 5, vs saline",a delay in the sickness induced by ZIKV infection
same,Ly6C+ monocyte infiltration in brain tissue,"ZIKV [5]; 6 dpi, vs saline-treated group",significantly less accumulated
same,ZIKV NS1 level in brain tissue (IHC),"ZIKV [5]; 6 dpi, vs saline-treated group",significantly decreased
same,ZIKV NS2B protein level in brain tissue (western blot),"ZIKV [5]; 6 dpi, vs saline-treated group",significantly decreased
same,CC50 at 48 h,[2],> 200 µM
same,IC50,ZIKV NS2B-NS3 protease [3],6.85 µM
same,protease activity inhibition efficacy in screening,ZIKV NS2B-NS3 protease [3],better protease activity inhibition efficacy than others
"Cc1ccc(NC(=O)COc2ccc(C=C3C(=O)N(c4ccccc4)C(=S)N(c4ccccc4)C3=O)cc2)cc1C [Compound 9, N-(3,4-dimethylphenyl)−2-(4-((4,6-dioxo-1,3-diphenyl-2-thioxotetrahydropyrimidin-5(2H)-ylidene)methyl)phenoxy)acetamide]",inhibition of ZIKV replication (ZIKV RNA level),ZIKV (MR-766),could significantly inhibit ZIKV replication
same,Selectivity index (SI = CC50/EC50),ZIKV (MR-766),17.46
same,EC50,ZIKV (MR-766),3.52 µM
same,inhibition mechanism,ZIKV NS2B-NS3 protease [1],non-competitive
same,Kcat,ZIKV NS2B-NS3 protease [1],0.000143 s⁻¹
same,Vmax value,ZIKV NS2B-NS3 protease [1],0.043 µmol/min
same,CC50 at 48 h,[2],61.5 µM
same,IC50,ZIKV NS2B-NS3 protease [3],14.2 µM
same,protease activity inhibition efficacy in screening,ZIKV NS2B-NS3 protease [3],better protease activity inhibition efficacy than others
CC(C)C[C@H]1C(=O)N2CCC[C@H]2[C@]2(O)O[C@](NC(=O)[C@@H]3C=C4c5cccc6[nH]c(Br)c(c56)C[C@H]4N(C)C3)(C(C)C)C(=O)N12 [bromocriptine],ZIKV-mediated plaque reduction,ZIKV [6],~100%
"CC(=O)Oc1ccc(C=C2C(=O)N(c3ccccc3)C(=S)N(c3ccccc3)C2=O)cc1 [Compound 1, 4-((4,6-dioxo-1,3-diphenyl-2-thioxotetrahydropyrimidin-5(2H)-ylidene)methyl)phenyl acetate]",IC50,ZIKV NS2B-NS3 protease [3],63.4 µM
